# Compounds with a hit are over-represented: about 2.3% of the library has one in this group of screens.
# TRPC4 agonist = opens the mouse TRPC4 cation channel. HEK293 TRPC4beta/mu-opioid, Fluo4 calcium fluorescence; active compounds read high. B-score at 10 µM. actives 0.49% (n = 310,000);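 active means B-score above 5 SD of library B-scores, and initial fluorescence ratio not above library mean plus 5 SD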;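 further: positive B-score marks a calcium rise read as TRPC4 activation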
#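 Assay system: HEK293 cells stably co-expressing mouse TRPC4beta and mu-opioid receptor / Timing: Fluo4 dye loading 45 min at room temperature, 110 s recording / Signal: Fluo4 calcium-sensitive dye fluorescence, kinetic, 1 Hz baseline / Read-out: integrated baseline-normalised fluorescence ratio, converted to per-well B score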
# TRPC6 act = activates the mouse TRPC6 cation channel. B-score at 10 µM. actives 0.13% (n = 310,000). HEK293-TRPC6 membrane potential dye fluorescence; active compounds read high. AID 2550. Q61143;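 active means B-score of the integrated fluorescence ratio above library mean plus 3 SD, and starting fluorescence ratio within library mean plus 5 SD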;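 further: higher score means more depolarization so channel activation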
# TRPC4 block = blocks the mouse TRPC4 cation channel. Q9QUQ5. HEK293 TRPC4beta/mu-opioid, DAMGO-evoked Fluo4 calcium flux; active compounds read low. B-score at 10 µM. actives 0.39% (n = 300,000);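 active means B-score over 3 SD under the library average, no early fluorescence shift, positive overall ratio signal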
#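 test system = HEK293 cells with stable TRPC4beta plus mu-opioid receptor expression | detection = Fluo4 Ca2+ flux fluorescence | read-out = integrated fluorescence ratio relative to baseline, converted to per-well B score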
# TRPC4 potent = allosterically enhances the mouse TRPC4 cation channel; Q9QUQ5; HEK293 TRPC4beta/mu-opioid, DAMGO EC20, Fluo-4 Ca2+ flux; active compounds read high; B-score at 10 µM; actives 0.42% (n = 310,000);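 active means B-score of calcium response area above 5 SD of library B-scores, with initial fluorescence ratio within 5 SD of library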;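 further: B-score of integrated fluorescence ratio over time as area under calcium response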
# TRPC6 inh = inhibitors of mouse TRPC6 channel. actives 1.1% (n = 310,000). Q61143. HEK293-TRPC6, membrane potential dye, ACh-evoked depolarization; active compounds read low. B-score at 10 µM;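 active means B-score under library mean minus 3 SD, initial fluorescence not abnormally high, positive integrated signal ratio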;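 further: B-score derived from integrated fluorescence ratio over the kinetic read; more negative B-score means stronger inhibition of depolarization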
# TRPC4 spec 2 = mouse TRPC4 off-target activity of TRPC6 inhibitors, second screen | inhibition, % at 10 µM | shares compounds with TRPC6 inh | HEK293 TRPC4/MOR, membrane potential dye fluorescence; channel activated by saturating DAMGO dose | actives 42% (n = 920);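 active means compounds whose fluorescence signal differed from control wells by over 3 SD, either direction, in both duplicate plates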
# TRPC4 spec = mouse TRPC4 off-target activity of TRPC6 inhibitors. shares compounds with TRPC6 inh. HEK293 TRPC4/mu-opioid, membrane potential fluorescence. activity change, negative = inhibition, % at 10 µM. actives 61% (n = 920);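 active means rise or fall in signal beyond 3 SD of buffer-only wells in both replicate plates, either sign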;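 further: integrated kinetic ratio of fluorescence range over baseline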
# HEK293 MPD ctr 2-1 = second counter-screen for TRPC6 inhibitors: parental HEK293 cells; shares compounds with TRPC6 inh; parental HEK293 membrane potential dye fluorescence; maximal acetylcholine challenge after compound addition; signal change vs control, % at 10 µM; actives 31% (n = 920); AID 2779;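 active means membrane potential signal moving either way by over 3 SD of the maximum-effect control, in both duplicate plates, meaning non-specific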
# HEK293 MPD ctr-1 = checks TRPC6 inhibitor effects in parental HEK293 cells. shares compounds with TRPC6 inh. parental HEK293 membrane potential dye fluorescence. membrane potential signal change, % at 10 µM. actives 60% (n = 920);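 active means membrane potential signal shifting up or down by more than 3 SD of buffer-only wells, on both duplicate plates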
# HEK293 MPD ctr-2 = parental HEK293 nonspecific activity of TRPC6 modulators. shares compounds with TRPC6 inh. membrane potential dye fluorescence. membrane potential signal change, % at 10 µM. actives 51% (n = 2,400);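 active means membrane potential signal moves up or down beyond 5 SD from buffer-only wells, on both duplicate plates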
# HEK293 MPD ctr 2-2 = second check of TRPC6 modulator effects in parental HEK293 cells; shares compounds with TRPC6 inh; membrane potential dye fluorescence; after compound, maximal acetylcholine stimulation; inhibition, % at 10 µM; actives 14% (n = 2,400);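 active means membrane potential signal drops by more than 5 SD from the mean control signal, in both duplicate plates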;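 further: plate controls were acetylcholine ECmax control wells for no effect and buffer only wells for full effect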
# TRPC4 ctr mod = selectivity of TRPC6 modulators against mouse TRPC4. shares compounds with TRPC6 inh. HEK293 TRPC4/mu-opioid, membrane potential fluorescence. percent change from control (negative = decrease, positive = increase), % at 10 µM. actives 69% (n = 2,400). AID 488927;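 active means membrane potential signal moved up or down beyond 5 SD of buffer control wells, in both duplicate plates, actives on both sides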;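 further: plate controls were assay buffer wells for no effect and DAMGO maximal-effect wells for full effect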
# TRPC4/MOR inh 2 = second selectivity test of TRPC6 modulators against mouse TRPC4; HEK293 TRPC4/mu-opioid, membrane potential dye fluorescence; stimulated with maximal-effect DAMGO; actives 55% (n = 2,400); shares compounds with TRPC6 inh; inhibition, % at 10 µM;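 active means drop in membrane potential signal beyond 5 SD of the control wells in both duplicate plates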;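 further: TRPC4 counter screen for TRPC6 hits run under conditions tuned for TRPC6 not TRPC4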
# TRPC6 block conf = mouse TRPC6 inhibitor confirmation; shares compounds with TRPC6 inh; HEK293-TRPC6, membrane potential dye, ACh-evoked depolarization; inhibition, % at 10 µM; actives 43% (n = 3,300); AID 488960;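 active means fluorescence ratio falls more than 5 SD below the full-stimulation control mean, in both duplicate runs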;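 further: integrated fluorescence ratio of peak minus minimum over baseline after agonist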
# TRPC6 act confirm = confirmation of mouse TRPC6 activators; shares compounds with TRPC6 inh; HEK293-TRPC6 membrane potential dye fluorescence, FDSS; activation, % at 10 µM; actives 11% (n = 2,800); AID 488961;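 active means ratio signal rise beyond 5 SD above unstimulated control wells' mean, seen in both duplicate runs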;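 further: plate controls were buffer EC0 wells for no effect and acetylcholine ECmax response for full effect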
# * = called active by the depositor; i = inactive; . = no result given.
SMILES,TRPC4 agonist,TRPC6 act,TRPC4 block,TRPC4 potent,TRPC6 inh,HEK293 MPD ctr-2,HEK293 MPD ctr 2-2,TRPC4 ctr mod,TRPC4/MOR inh 2,TRPC6 block conf,TRPC6 act confirm,others
Cc1c(NS(=O)(=O)c2cc(C(=O)NCCN(C)C)ccc2Cl)c(=O)n(-c2ccccc2)n1C,i,i,i,i,i,.,.,.,.,.,.,
CC(C)(C)c1ccc(CN2C(=O)CSC2=O)cc1,i,i,i,i,-5.2*,i,i,i,i,i,i,
COCCN(C(=O)COC(=O)c1ccccc1Oc1ccccc1)c1c(N)n(Cc2ccccc2)c(=O)[nH]c1=O,i,i,i,i,i,.,.,.,.,.,.,
C[n+]1cccc(/C=N/Nc2nc(Cl)c(C#N)c(Cl)c2Cl)c1,i,i,i,i,-6.2*,i,80%*,-14%*,i,i,i,
CC(C)CCNC(=O)C(c1ccco1)N(Cc1cccs1)C(=O)Cn1nnc2ccccc21 (stereo not drawn),i,15*,i,i,i,281%*,i,72%*,i,i,98%*,
O=C(COC(=O)c1ccc(Cl)cc1[N+](=O)[O-])NC(=O)c1ccccc1,i,i,i,i,-5.9*,i,i,i,i,i,i,
O=[N+]([O-])c1ccc2[nH]c(O)c(N=NC3CS(=O)(=O)CC3O)c2c1 (stereo not drawn),i,i,i,i,i,.,.,.,.,.,.,
COc1ccc(C)cc1NC(=S)N1CCN(S(C)(=O)=O)CC1,i,i,i,i,i,.,.,.,.,.,.,
COc1cc(/C=C(\C#N)c2ccccn2)cc(OC)c1O,i,14*,i,i,-5.1*,458%*,72%*,66%*,i,46%*,146%*,
CCOC(=O)c1c(S(=O)(=O)NCC2CCN(Cc3cccc(F)c3)CC2)c(C)n(C)c1C,i,i,i,i,i,.,.,.,.,.,.,
Oc1ccc(-c2[nH]ncc2-c2ccc(Cl)cc2)c(O)c1,i,i,i,i,-7.4*,-74%*,i,-22%*,79%*,46%*,i,
CC1=NN(C(=O)CSCc2ccccc2)C(O)(c2ccc(Cl)cc2)C1 (stereo not drawn),i,i,i,i,i,.,.,.,.,.,.,
Cc1cc(C)cc(OCC(=O)OCC(=O)NC2CCCCCCC2)c1,i,i,i,i,i,.,.,.,.,.,.,
Cc1cc(C)cc(NC(=O)CCn2c(=O)c3cccn3c3ccccc32)c1,i,i,i,i,i,.,.,.,.,.,.,
COc1ccccc1CNC(=O)C1CCN(Cc2nc(-c3cccc(Cl)c3)oc2C)CC1,i,i,i,i,-9.5*,115%*,i,15%*,97%*,i,.,
CCC(CC)COC(=O)C(C#N)c1nc2ccccc2nc1N1CCN(CC)CC1 (stereo not drawn),i,i,i,i,-9.8*,.,.,.,.,63%*,i,TRPC4 spec 2=50%*;TRPC4 spec=i;HEK293 MPD ctr 2-1=i;HEK293 MPD ctr-1=i
CCOCCCNc1nc(C)nc2c1nnn2Cc1c(F)cccc1Cl,i,i,i,i,i,.,.,.,.,.,.,
C/C(=N\NC1=NCCN1)c1ccc(N)c([N+](=O)[O-])c1,i,i,i,i,-6*,i,108%*,i,32%*,48%*,i,
NS(=O)(=O)c1ccc(NC(=S)NCc2ccc3c(c2)OCO3)cc1,i,i,i,i,-6.8*,i,i,i,i,i,i,
Cc1cc(C)n2[nH]c(=O)c(N=Nc3ccccc3)c2n1,i,i,i,i,-7.4*,.,.,.,.,i,i,TRPC4 spec 2=i;TRPC4 spec=-24%*;HEK293 MPD ctr 2-1=i;HEK293 MPD ctr-1=-388%*
O=C(N[C@@H](Cc1ccccc1)C(=O)N1CCC2(CC1)NCCc1[nH]cnc12)c1cccc(F)c1,i,i,i,i,i,.,.,.,.,.,.,
Cc1cccc(OCCOC(=O)c2c(-c3ccccc3)noc2C)c1,i,i,i,i,i,.,.,.,.,.,.,
O=[N+]([O-])c1nn(-c2ccc3c(c2)OCCO3)n(O)c1=NC1CCN(Cc2ccccc2)CC1,i,i,i,i,-8.6*,.,.,.,.,i,i,TRPC4 spec 2=i;TRPC4 spec=i;HEK293 MPD ctr 2-1=i;HEK293 MPD ctr-1=i
Cc1ccccc1NC(=O)CN1CCC(C(=O)c2ccc3c(c2)OCCO3)CC1,i,i,i,i,-5.5*,i,i,i,i,i,i,
COC(=O)c1ccc2c(c1)C(C)(C)C(/C=C/c1ccc(OC)c(OC)c1OC)=[N+]2C,i,i,i,i,-9.6*,-179%*,88%*,-190%*,56%*,72%*,i,
Cc1ncccc1C(=O)N1CCCC(C(=O)c2ccc3c4c(cccc24)CC3)C1 (stereo not drawn),i,i,i,i,i,.,.,.,.,.,.,
O=C(c1cccc(C(F)(F)F)c1)C1CCCN(Cc2ccc(OCCO)cc2)C1 (stereo not drawn),i,i,i,i,i,.,.,.,.,.,.,
COC(C(=O)Nc1ccnn1C1CCN(C(=O)c2ccc(C)cc2)CC1)c1ccccc1 (stereo not drawn),i,i,i,i,i,.,.,.,.,.,.,
CCC1=NN(C(=O)c2ccc(Cl)cc2)C(O)(c2ccc(C)cc2)C1 (stereo not drawn),i,i,i,i,i,.,.,.,.,.,.,

# High-throughput results: PubChem BioAssay, Johns Hopkins Ion Channel Center
